Measured values reported in ChEMBL document CHEMBL3352335, “Eurifoloids A-R, structurally diverse diterpenoids from Euphorbia neriifolia” (J Nat Prod, 2014).
Active and inactive are the calls of the source. The calls are words filed in the database; no cut-off is given here.

Tests used:
[1] = test system: Human immunodeficiency virus 1; experiment: Antiviral activity against HIV-1 NL 4-3 infected in MT4 cells assessed as inhibition of virus-induced cytopathic effect; format: functional, organism-based; details: Human immunodeficiency virus 1, NL 4-3, MT4
How it was run: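 HIV-1 NL4-3-infected MT-4 cultures; run per a prior method with minor changes. The read-out is protection of cells from virus-induced cytopathic effect. EC50 is the concentration giving 50% protection, derived by curve fitting.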

[2] = Selectivity index, ratio of CC50 for human MT4 cells to EC50 for HIV-1 NL 4-3 infected in MT4 cells; format: toxicity, cell-based; details: read-out: Ratio CC50/EC50
[3] = biological target: T1, Tyrosine-protein phosphatase non-receptor type 1 (Homo sapiens) (UniProt P18031); experiment: Inhibition of PTP1B (unknown origin)
T1 sequence (whole entry): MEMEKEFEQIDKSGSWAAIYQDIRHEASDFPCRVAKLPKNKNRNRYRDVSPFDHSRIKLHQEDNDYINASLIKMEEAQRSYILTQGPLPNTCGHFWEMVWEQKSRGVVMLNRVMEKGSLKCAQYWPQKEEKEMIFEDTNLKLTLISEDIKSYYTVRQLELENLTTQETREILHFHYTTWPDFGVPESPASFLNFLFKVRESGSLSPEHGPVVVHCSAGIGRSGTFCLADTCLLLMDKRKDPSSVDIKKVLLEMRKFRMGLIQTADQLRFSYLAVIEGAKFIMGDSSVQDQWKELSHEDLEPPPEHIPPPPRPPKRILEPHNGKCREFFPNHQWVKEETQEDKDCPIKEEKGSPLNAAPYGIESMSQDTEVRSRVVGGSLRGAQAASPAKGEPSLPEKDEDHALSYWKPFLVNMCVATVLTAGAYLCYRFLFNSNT

[4] = Inhibition of XBP1 mRNA splicing (unknown origin) expressed in mouse B16-F10-XBP1-DBD-luc cells incubated for 8 hrs by luciferase reporter gene assay; format: cell-based
[5] = biological target: Nuclear factor NF-kappa-B complex (Homo sapiens) (UniProt Q00653+P19838+Q04206); experiment: Inhibition of TNFalpha-stimulated NF-kappaB signaling (unknown origin) expressed in HEK293 cells by luciferase reporter gene assay; format: cell-based
Nuclear factor NF-kappa-B complex (Homo sapiens), sequence (P19838 whole entry, looked up): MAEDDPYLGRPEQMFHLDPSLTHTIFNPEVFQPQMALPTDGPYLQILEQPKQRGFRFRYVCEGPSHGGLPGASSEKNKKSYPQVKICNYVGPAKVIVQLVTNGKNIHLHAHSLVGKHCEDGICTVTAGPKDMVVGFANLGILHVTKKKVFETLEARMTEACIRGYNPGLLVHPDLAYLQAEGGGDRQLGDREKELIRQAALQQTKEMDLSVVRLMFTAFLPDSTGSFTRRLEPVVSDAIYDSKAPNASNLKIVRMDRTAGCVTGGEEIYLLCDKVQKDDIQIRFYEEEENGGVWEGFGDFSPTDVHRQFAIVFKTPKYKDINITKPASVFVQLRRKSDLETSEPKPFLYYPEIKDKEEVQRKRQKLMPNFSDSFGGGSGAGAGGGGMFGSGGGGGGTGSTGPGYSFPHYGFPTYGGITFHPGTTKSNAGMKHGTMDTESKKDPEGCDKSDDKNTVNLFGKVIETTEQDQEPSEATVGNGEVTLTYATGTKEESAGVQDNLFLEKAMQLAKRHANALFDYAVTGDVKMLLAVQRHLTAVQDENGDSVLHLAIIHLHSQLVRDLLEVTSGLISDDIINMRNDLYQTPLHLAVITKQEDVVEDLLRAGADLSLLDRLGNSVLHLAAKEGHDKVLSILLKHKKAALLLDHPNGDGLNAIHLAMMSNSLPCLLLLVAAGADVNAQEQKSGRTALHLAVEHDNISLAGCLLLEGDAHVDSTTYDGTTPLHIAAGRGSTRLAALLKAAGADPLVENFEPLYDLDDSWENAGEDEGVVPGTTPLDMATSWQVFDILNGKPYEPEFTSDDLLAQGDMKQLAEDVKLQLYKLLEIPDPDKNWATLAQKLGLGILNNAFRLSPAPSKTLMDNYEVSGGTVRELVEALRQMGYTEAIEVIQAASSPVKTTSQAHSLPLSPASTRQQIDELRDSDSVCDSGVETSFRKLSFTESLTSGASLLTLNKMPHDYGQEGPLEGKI
Nuclear factor NF-kappa-B complex (Homo sapiens), sequence (Q00653 whole entry, looked up): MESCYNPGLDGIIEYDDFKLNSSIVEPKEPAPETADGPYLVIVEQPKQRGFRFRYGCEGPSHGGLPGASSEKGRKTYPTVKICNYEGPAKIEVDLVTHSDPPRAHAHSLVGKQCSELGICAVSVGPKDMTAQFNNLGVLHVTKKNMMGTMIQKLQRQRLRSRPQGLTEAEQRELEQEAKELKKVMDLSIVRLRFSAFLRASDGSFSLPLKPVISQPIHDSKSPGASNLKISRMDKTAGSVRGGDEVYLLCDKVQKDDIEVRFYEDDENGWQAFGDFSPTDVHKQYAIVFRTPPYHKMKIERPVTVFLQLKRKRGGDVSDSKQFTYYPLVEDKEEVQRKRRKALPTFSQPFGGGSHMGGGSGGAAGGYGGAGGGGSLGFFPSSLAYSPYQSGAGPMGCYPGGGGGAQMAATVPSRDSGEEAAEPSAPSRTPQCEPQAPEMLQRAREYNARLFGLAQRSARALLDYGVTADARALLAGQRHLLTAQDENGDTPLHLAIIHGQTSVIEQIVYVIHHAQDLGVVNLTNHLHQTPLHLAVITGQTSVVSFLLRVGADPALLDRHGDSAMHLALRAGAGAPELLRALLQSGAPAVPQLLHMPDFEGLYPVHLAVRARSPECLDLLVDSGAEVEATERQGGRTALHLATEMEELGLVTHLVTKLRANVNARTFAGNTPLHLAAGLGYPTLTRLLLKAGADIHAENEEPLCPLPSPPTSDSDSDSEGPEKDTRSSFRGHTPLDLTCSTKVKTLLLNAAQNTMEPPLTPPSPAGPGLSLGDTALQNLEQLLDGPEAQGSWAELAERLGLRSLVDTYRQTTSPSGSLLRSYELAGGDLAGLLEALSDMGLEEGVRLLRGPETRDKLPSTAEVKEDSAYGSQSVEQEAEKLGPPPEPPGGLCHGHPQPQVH
Nuclear factor NF-kappa-B complex (Homo sapiens), sequence (Q04206 whole entry, looked up): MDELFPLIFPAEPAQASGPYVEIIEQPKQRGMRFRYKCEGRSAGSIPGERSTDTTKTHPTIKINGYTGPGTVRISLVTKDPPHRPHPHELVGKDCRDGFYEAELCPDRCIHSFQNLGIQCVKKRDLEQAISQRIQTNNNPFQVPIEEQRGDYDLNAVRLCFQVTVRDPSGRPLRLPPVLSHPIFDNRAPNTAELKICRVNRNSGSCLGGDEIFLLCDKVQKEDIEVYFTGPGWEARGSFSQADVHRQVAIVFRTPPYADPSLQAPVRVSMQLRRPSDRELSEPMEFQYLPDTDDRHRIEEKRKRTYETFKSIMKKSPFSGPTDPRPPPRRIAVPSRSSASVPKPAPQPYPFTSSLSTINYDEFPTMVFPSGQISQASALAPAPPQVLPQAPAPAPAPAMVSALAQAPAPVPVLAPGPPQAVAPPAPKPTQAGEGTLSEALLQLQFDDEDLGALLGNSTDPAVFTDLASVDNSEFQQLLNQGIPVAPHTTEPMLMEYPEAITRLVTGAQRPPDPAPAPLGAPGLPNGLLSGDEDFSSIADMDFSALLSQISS

| EC50 [1] | inhibition [3] | inhibition [5] | SMILES | selectivity ratio [2] | inhibition [4] |
| --- | --- | --- | --- | --- | --- |
| 7.4 µM |  |  | CC1=C2[C@H]3O[C@]34CC[C@@H]3C(C)(C)CC[C@H](O)[C@@]3(C)[C@@H]4C[C@H]2OC1=O | 10.3 |  |
|  | inactive | inactive | C=C[C@@]1(C)C=C2CC[C@H]3[C@@](C)(CC[C@@H](OC(C)=O)[C@]3(C)C(=O)O)[C@@H]2C[C@@H]1O |  | inactive |
|  | inactive | inactive | C=C1C[C@@]23CC[C@@H]4C(C)(C)C(=O)CC[C@@]4(C)[C@@H]2C[C@@H]1C[C@H]3O |  | inactive |
|  | inactive | inactive | CC1(C)C(=O)CC[C@]2(C)[C@@H]1CC[C@@]13CC[C@@H](C[C@H]12)C(=O)C3 |  | inactive |
|  | inactive | inactive | C[C@@]12CCC(=O)[C@@](C)(CO)[C@H]1CC[C@@]13CC[C@@H](C[C@H]12)[C@](O)(CO)C3 |  | inactive |

Second part, the compound before the results:

| SMILES | EC50 [1] | inhibition [3] | inhibition [5] | selectivity ratio [2] | inhibition [4] |
| --- | --- | --- | --- | --- | --- |
| C=C[C@@]1(C)C=C2CC[C@@H]3C(C)(C)[C@H](OC(C)=O)CC[C@@]3(C)[C@@H]2C[C@@H]1O |  | inactive | inactive |  | inactive |
| CC(=O)O[C@H]1C2=C(C[C@H]3OC(=O)C(C)=C13)[C@@]1(C)[C@H](CC2)C(C)(C)CC[C@@H]1O | 3.58 µM |  |  | 8.6 |  |
| C=C1C[C@@]23CC[C@@H]4C(C)(C)C(=O)CC[C@@]4(C)[C@@H]2C[C@@H]1[C@@H](O)[C@H]3O |  | inactive | inactive |  | inactive |
| C=C[C@@]1(C)C=C2CC[C@@H]3[C@@](C)(C=O)[C@H](OC(C)=O)CC[C@@]3(C)[C@@H]2C[C@@H]1O |  | inactive | inactive |  | inactive |
